Test results reported in ChEMBL document CHEMBL5674882, “Benzolactam-related compounds promote apoptosis of HIV-infected human cells via protein kinase C-induced HIV latency reversal” (J Biol Chem, 2019).
Activity calls are given as the source filed them. The calls are words filed in the database; no cut-off is given here.

Experiments:
U-937 = test: Induction of apoptosis in human U-937 cells assessed as caspase-3 activation at 10 nM incubated for 24 hrs by flow cytometry; type: functional
How it was run: (§1)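 Cells fixed in 1% paraformaldehyde, permeabilized, stained 30 min on ice with anti-active caspase-3 mAb, and analysed by flow cytometry. Three independent experiments.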

J-Lat 6.3 (Homo sapiens) = test: Induction of apoptosis in human J-Lat 6.3 cells at 1 uM incubated for 48 hrs after pre-incubated for 2 hrs with 20 uM caspase inhibitor Q-VD-Oph by propidium iodide/annexin-V staining based flow cytometry
[1] = target: T1, Protein kinase C (PKC) (Homo sapiens) (UniProt O94806+P41743+P17252+P05129+Q05655+P05771+Q05513+Q02156+P24723+Q15139+Q04759); test: Induction of apoptosis in CCL19-induced human CD4+ T-cells infected with latent HIV-1 assessed as caspase-3 activation at 100 nM incubated for 48 hrs in presence of 2 uM ionomycin by incubated for 48 hrs by FACS; type: cell-based; conditions: CD4+ T cell, filed as activator
How it was run: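 Latency model: healthy-donor CD4+ T-cells given 100 nM CCL19 for 2 days, infected with HIV-1 NL4-3, kept 5 days in IL-2. Stimulated 2 days with 1 µM drug or 100 nM PMA plus 2 µM ionomycin. Cells fixed and permeabilized, co-stained with anti-p24 and anti-active caspase-3 mAbs; active caspase-3 read by flow cytometry separately in p24+ and p24− cells. Two donors.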

U1 [2] = test: Induction of apoptosis in human U1 cells at 1 uM incubated for 48 hrs after pre-incubated for 2 hrs with 20 uM caspase inhibitor Q-VD-Oph by propidium iodide/annexin-V staining based flow cytometry; type: functional, cell-based
How it was run: (§2)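 ACH-2 or U1 cells pretreated 2 h with 20 µM pan-caspase inhibitor Q-VD-Oph, then exposed to 1 µM compound for 48 h. Annexin-V/PI staining by flow cytometry; apoptotic proportions compared with and without Q-VD-Oph. Mean ± S.D.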

J-Lat 6.3 [3] = test: Induction of apoptosis in human J-Lat 6.3 cells at 1 uM incubated for 48 hrs by propidium iodide/annexin-V staining based flow cytometry (reference value: 3.16%); type: functional
U1 [4] = test: Induction of apoptosis in human U1 cells assessed as caspase-3 activation at 10 nM incubated for 24 hrs by flow cytometry; type: functional; how it was run: as §1
U1 [5] = test: Induction of apoptosis in human U1 cells assessed as caspase-3 activation at 10 nM incubated for 24 hrs by flow cytometry (reference value: 1.86%); type: functional; how it was run: as §1
Jurkat = test: Induction of apoptosis in human Jurkat cells assessed as caspase-3 activation at 10 nM incubated for 24 hrs by flow cytometry; type: functional; how it was run: as §1
ACH-2 cell line [6] = test: Induction of apoptosis in human ACH-2 cells assessed as cleaved-PARP level at 10 nM incubated for 24 hrs by flow cytometry (reference value: 1.64%); type: functional
How it was run: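 Cells fixed, permeabilized, stained on ice with anti-cleaved PARP (Asp-214) mAb; % cleaved-PARP cells by flow cytometry. Means ± S.D. of three independent experiments.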

U1 [7] = test: Induction of apoptosis in human U1 cells at 1 uM incubated for 48 hrs by propidium iodide/annexin-V staining based flow cytometry (reference value: 3.16%); type: functional
ACH-2 cell line [8] = test: Induction of apoptosis in human ACH-2 cells at 1 uM incubated for 48 hrs after pre-incubated for 2 hrs with 20 uM caspase inhibitor Q-VD-Oph by propidium iodide/annexin-V staining based flow cytometry; type: functional, cell-based; how it was run: as §2
ACH-2 cell line [9] = test: Induction of apoptosis in human ACH-2 cells at 1 uM incubated for 48 hrs by propidium iodide/annexin-V staining based flow cytometry (reference value: 3.16%); type: functional
ACH-2 cell line [10] = test: Induction of apoptosis in human ACH-2 cells assessed as caspase-3 activation at 10 nM incubated for 24 hrs by flow cytometry; type: functional; how it was run: as §1
[11] = target: T1, Protein kinase C (PKC) (Homo sapiens); test: Activation of PKC in CCL19-induced human CD4+ T-cells infected with latent HIV-1 assessed as reversal of HIV-1 latency by measuring increase in p24 antigen level at 100 nM incubated for 48 hrs in presence of 2 uM ionomycin by chemiluminescent enzyme immunoassay; type: cell-based; conditions: CD4+ T cell, filed as activator
J-Lat 6.3 [12] = test: Induction of apoptosis in human J-Lat 6.3 cells assessed as caspase-3 activation at 10 nM incubated for 24 hrs by flow cytometry (reference value: 2.43%); type: functional; how it was run: as §1
[13] = Induction of apoptosis in human CEM A3.01 cells assessed as caspase-3 activation at 10 nM incubated for 24 hrs by flow cytometry; type: functional; how it was run: as §1
J-Lat 6.3 [14] = test: Induction of apoptosis in human J-Lat 6.3 cells assessed as caspase-3 activation at 10 nM incubated for 24 hrs by flow cytometry; type: functional; how it was run: as §1

CCCCCCCCCCCCCC(=O)O[C@@H]1[C@@H](C)[C@@]2(O)[C@@H](C=C(CO)C[C@]3(O)C(=O)C(C)=C[C@@H]23)[C@@H]2C(C)(C)[C@]12OC(C)=O [PHORBOL MYRISTATE ACETATE]
Activity (U-937): 1.02% | Activity (J-Lat 6.3 (Homo sapiens)): inactive | Activity [1]: Active | Activity (U1 [2]): inactive | Activity (J-Lat 6.3 [3]): 15.2% | Activity (U1 [4]): 33.6% | Activity (U1 [5]): 8.06% | Activity (Jurkat): 2.03% | Activity (ACH-2 cell line [6]): 21.7% | Activity (U1 [7]): 28.7% | Activity (ACH-2 cell line [8]): inactive | Activity (ACH-2 cell line [9]): 40.3% | Activity (ACH-2 cell line [10]): 27% | Activity [11]: Active | Activity (J-Lat 6.3 [12]): 19.9% | Activity [13]: 2.39% | Activity (J-Lat 6.3 [14]): 12.9%
